Bioassay records as filed in PubChem.
This is a sample that favours compounds with a hit; in the whole collection about 1.9% have one here.
Tn6 DDE FP: inhibitors of Tn6 peptide binding to fibrin DD(E), primary screen, biochemical, fluorescence polarization, human fibrin, Tn6 probe | 370,000 tested, 0.21% active | AID 720509, 2013 | Fibrin DD(E) TRITC-Tn6 fluorescence polarization displacement | inhibition, % at 8.3 µM;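 active = inhibition above a per-campaign cutoff: mean of compounds within control limits plus 3 SD, cut at about 15% in these data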;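 also: 0% = median of all compound wells on the plate and 100% = blocking peptide control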
UHRF1 MBD2 ctr: UHRF1 methylated DNA binding inhibitors, primary screen, counter-screen for MBD2 inhibitor project, biochemical, TR-FRET, human UHRF1, single concentration; E3 ubiquitin-protein ligase UHRF1 (Homo sapiens), Q96T88; UHRF1 binding to methylated oligo; inhibition, % at 4.4 µM; 370,000 tested, 0.75% active; in the data active = inhibition above about 21%;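 also: UHRF1 SRA domain binding a hemimethylated CpG hairpin DNA probe; 0% = median of test compound wells and 100% = reference inhibitor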
LEDGF integ inh: blockers of LEDGF/p75-dependent integrase strand transfer – biochemical, TR-FRET, high throughput, primary screen | HIV-1 integrase (with human LEDGF/p75) | TR-FRET IN-LEDGF/p75 DNA integration, Eu/Cy5 | inhibition, % at 3.7 µM | 370,000 tested, 0.64% active;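 active = inhibition above the screen-wide mean plus 3 SD, cut at about 13% in these data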;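 also: signal is the Cy5 over europium emission ratio at 671 and 618 nm; 0% = plate median of compound wells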
TDP2 inh: human TDP2 enzyme inhibitors, primary screen, biochemical, epi absorbance, recombinant enzyme; Tyrosyl-DNA phosphodiesterase 2 (Homo sapiens), O95551; T5PNP hydrolysis, p-nitrophenol absorbance 415 nm; inhibition, % at 12.8 µM; 370,000 tested, 0.34% active;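 active = inhibition above the mean of all tested compounds plus 3 SD, set per campaign, cut at about 25% in these data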;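 also: 0% = DMSO with enzyme and 100% = buffer with substrate but no TDP2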
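System – recombinant human TDP2 · Quantity – TDP2 enzyme at 120 nM final · Doses – single concentration, 12.8 µM nominal, with 1% DMSO · Incubation – 2 h at 37 °C · Measured by – epi absorbance of p-nitrophenol freed from T5PNP by hydrolysis · Read-out – % inhibition relative to enzyme-containing and enzyme-free wells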
Tn7 DDE FP: inhibitors of Tn7 peptide binding to fibrin DD(E), primary screen, biochemical, fluorescence polarization, human fibrin, Tn7 probe | 370,000 tested, 0.13% active | Fibrinogen beta chain (Homo sapiens), P02675 | AID 720508, 2013 | FP displacement of FITC-Tn7 peptide from fibrin DD(E); 0% = median of compound wells per plate | inhibition, % at 8.3 µM;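 active = inhibition above the mean of compounds falling within the control limits plus 3 SD of them, cut at about 14% in these data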;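 also: 0% = plate median of compound wells and 100% = 10 µM Aha-Tn7 peptide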
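Assay system: human fibrin DD(E). Input: DD(E) 2 µM final. Medium: Tris buffer with calcium and detergent, pH 7.8. Compound dosing: single point at 8.3 µM. Timing: 10 min plus 3 h, room temperature. Technique: fluorescence polarization of the labelled Tn7 tracer. Read-out: percent inhibition. Replicates: singlicate testing.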
MBD2 DNA inh: inhibitors of MBD2 binding to methylated DNA, primary screen, biochemical, TR-FRET, DNA-binding domain, human. Methyl-CpG-binding domain protein 2 (Homo sapiens), Q9UBB5. MBD2 binding to methylated oligonucleotide. inhibition, % at 4.4 µM. 370,000 tested, 0.31% active. AID 686964, 2013; in the data active = inhibition above about 13%
* hit, by the source's call.

SMILES	Tn6 DDE FP	UHRF1 MBD2 ctr	LEDGF integ inh	TDP2 inh	Tn7 DDE FP	MBD2 DNA inh
COc1ccc(C(=O)Cn2nnc(-c3ccccc3-n3cnnn3)n2)cc1	-6.2	34.3*	0.0	14.4	4.7	-0.3
CCCC(=O)N1CCC[C@]2(CC[C@@H](CCC(=O)OCC)O2)C1	-1.4	3.6	3.6	2.5	-5.3	2.2
COC(=O)[C@]12C[C@H](CC(=O)NCc3ccc(C)o3)C(=O)N(CCc3ccc(OC)c(OC)c3)C1=C[C@H](C(C)(C)C)O[C@@H]2C	-4.4	-1.8	-0.6	3.3	1.2	1.9
O=C(NCCc1ccccc1)OCc1cn(-c2cccc(C(F)(F)F)c2)nn1	0.7	-4.7	0.6	3.7	-5.4	-4.1
Cc1cc(NC(=O)Cn2ccc([N+](=O)[O-])n2)no1	3.5	23.4*	-1.6	-5.9	1.3	0.0
O=S(=O)(c1ccc(F)cc1)N1CCCc2nc(-c3ccccc3)ccc21	4.8	-1.7	2.0	5.0	4.5	-4.1
COC(=O)c1cc2c(c3c4cc(OC)ccc4n(S(=O)(=O)c4ccc(C)cc4)c13)C(=O)N(C)C2	5.5	-1.4	-1.7	5.0	0.7	1.5
COC(=O)C1=C(C)N(Cc2ccccc2C(F)(F)F)C(=NCc2ccc(C(F)(F)F)cc2)NC1c1cccc(F)c1 (centres undefined)	-3.5	0.1	-4.2	-0.3	4.2	-4.9
Cc1ccc(NC(=O)CN2C(=O)N/C(=C/c3cc(C)n(-c4cccc(C(=O)O)c4)c3C)C2=O)cc1	-5.0	36.5*	26.0*	-10.6	-4.8	7.9
COc1cc(C(O)C(=O)O)ccc1O (centres undefined)	3.1	43.2*	1.8	-10.5	-1.1	-2.1
O=S1(=O)CC(O)C(NCc2cccnc2)C1 (centres undefined)	-1.8	-2.1	-1.8	4.9	5.0	-1.2
C=CCn1c(SCC#N)nc2sc(CC)cc2c1=O	-5.3	27.6*	2.6	7.7	-3.2	-1.6
O=[N+]([O-])c1cc(Cl)cc(/C=N/n2cnnc2)c1O	3.3	-7.9	0.6	10.1	4.2	-10.2
Nc1ccc(C(=O)N(CCO)CCO)cc1	0.6	-0.7	0.1	-6.6	-1.9	-0.1
Cc1cc(Br)cn2c(Cc3ccccc3C(F)(F)F)c(-c3ccc(F)cc3)nc12	3.5	7.1	5.3	-5.4	-8.1	-3.0
N/C(=N\OC(=O)c1cc([N+](=O)[O-])ccc1Cl)c1ccccn1	1.9	45.6*	-1.1	6.9	-1.5	-6.2
COc1ccc(CNCCNC(=O)c2cccs2)cc1OC	-9.2	1.8	-2.3	6.1	1.3	4.4
Cc1cc(C)n2nc(CC(=O)NCc3ccc(F)cc3)nc2n1	-0.9	99.1*	-1.1	4.4	4.3	1.6
Cc1[nH]c(=O)[nH]c(=O)c1S(=O)(=O)NCCc1ccc(S(N)(=O)=O)cc1	4.7	21.3*	-0.1	12.3	1.0	5.4
N/C(Cc1ccc(Cl)cc1Cl)=N\OC(=O)Cc1cccs1	-1.1	57.5*	-5.8	-3.5	-4.8	3.0
COC(=O)N1C[C@H](OCc2cn(-c3cc(Cl)cc(Cl)c3)nn2)[C@H](OCc2cn(-c3cc(Cl)cc(Cl)c3)nn2)C[C@@H]1c1ccccc1Br	11.2	3.8	-2.6	0.7	5.8	3.5
O=C(NCCCNc1ccc(C(F)(F)F)cc1[N+](=O)[O-])c1ccc(Cl)cc1	4.4	52.5*	4.3	-5.2	-5.2	0.2
